Results from ChEMBL document CHEMBL1123786, “Design of nonpeptidal ligands for a peptide receptor: cholecystokinin antagonists” (J Med Chem, 1987).

Experiments:
Cholecystokinin receptor = molecular target: T1, Cholecystokinin receptor (Rattus norvegicus, UniProt P30551+P30553); type: protein assay
T1 sequence (P30551 whole entry): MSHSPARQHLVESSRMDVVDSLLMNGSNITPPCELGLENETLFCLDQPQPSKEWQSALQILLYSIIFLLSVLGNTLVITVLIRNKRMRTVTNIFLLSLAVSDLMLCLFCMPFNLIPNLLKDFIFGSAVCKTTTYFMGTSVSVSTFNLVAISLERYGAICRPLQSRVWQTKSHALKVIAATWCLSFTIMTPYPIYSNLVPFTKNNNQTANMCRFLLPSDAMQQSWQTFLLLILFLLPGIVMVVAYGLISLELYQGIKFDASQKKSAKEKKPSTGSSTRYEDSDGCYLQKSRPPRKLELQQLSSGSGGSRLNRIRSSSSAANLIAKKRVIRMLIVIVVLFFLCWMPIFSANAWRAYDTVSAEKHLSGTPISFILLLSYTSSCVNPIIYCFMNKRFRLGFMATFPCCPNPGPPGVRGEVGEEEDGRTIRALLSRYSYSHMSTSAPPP
T1 sequence (P30553 whole entry): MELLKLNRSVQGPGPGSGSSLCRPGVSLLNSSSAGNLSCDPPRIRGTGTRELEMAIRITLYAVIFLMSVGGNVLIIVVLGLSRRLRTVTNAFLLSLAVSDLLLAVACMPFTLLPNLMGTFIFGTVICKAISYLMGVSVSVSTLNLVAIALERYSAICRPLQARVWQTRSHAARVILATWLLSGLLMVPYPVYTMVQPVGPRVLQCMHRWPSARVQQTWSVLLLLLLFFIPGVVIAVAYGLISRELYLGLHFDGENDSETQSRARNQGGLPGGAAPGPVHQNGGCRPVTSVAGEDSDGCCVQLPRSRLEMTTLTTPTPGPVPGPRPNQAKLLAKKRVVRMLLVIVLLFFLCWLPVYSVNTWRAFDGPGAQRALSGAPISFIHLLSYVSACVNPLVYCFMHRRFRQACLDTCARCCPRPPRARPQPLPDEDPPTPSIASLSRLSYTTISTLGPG

[1] = molecular target: GABA-A receptor; anion channel; test: Displacement of [3H]flunitrazepam from GABA-A benzodiazepine receptor of guinea pig brain; design: species or system Cavia porcellus
Mus musculus [2] = test: In vivo activity on the basis of the ability to antagonize CCK-8 inhibition of charcoal meal gastric emptying in mice after intraperitoneal administration; type: functional; settings: Stomach, ip
Summary of the method: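 Mice dosed intraperitoneally 1 h before CCK-8 (80 μg/kg, sc), N ≥ 10/dose. A charcoal meal was given 5 min after CCK-8 and gastric emptying was measured 5 min later. ED50 was derived by regression from at least three dose levels.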

Mus musculus [3] = test: In vivo activity on the basis of the ability to antagonize CCK-8 inhibition of charcoal meal gastric emptying in mice after oral administration; type: functional; settings: Stomach
Summary of the method: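 Oral dosing of mice (N ≥ 10/dose) 1 h before sc CCK-8 at 80 μg/kg. The charcoal meal followed CCK-8 by 5 min, with gastric emptying scored 5 min after that. ED50 was obtained by regression analysis using at least three dose levels.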

[4] = molecular target: GABA-A receptor; anion channel; test: Displacement of [3H]diazepam from rat brain GABA-A benzodiazepine receptor
Rattus norvegicus = organism: Rattus norvegicus; test: Selectivity of binding to pancreatic CCK and brain benzodiazepine receptors, ratio of IC50

Structure (SMILES) | IC50 (Cholecystokinin receptor) | also measured
O=C1Nc2ccc(Cl)cc2C(c2ccccc2)=N[C@@H]1Cc1ccc(OCc2ccccc2)cc1 | > 100 µM | –
CN1C(=O)[C@@H](Cc2cn(Cc3ccccc3)c3ccccc23)N=C(c2ccccc2)c2cc(Cl)ccc21 | ~ 150 uM | –
CN1C(=O)[C@@H](Cc2cn(C(=O)c3ccc(Cl)cc3)c3ccccc23)N=C(c2ccccc2F)c2ccccc21 | 11 µM | –
CN1C(=O)[C@@H](Cc2c[nH]c3ccccc23)N=C(c2ccccc2F)c2ccccc21 | 0.27 µM | IC50 [1]: > 100 µM; ED50 (Mus musculus [2]): 15 mg/kg; ED50 (Mus musculus [3]): 25 mg/kg
CN1C(=O)/C(=C/c2ccsc2)N=C(c2ccccc2)c2ccccc21 | 100 µM | –
O=C(O)CCN1C(=O)[C@@H](Cc2c[nH]c3ccccc23)N=C(c2ccccc2F)c2ccccc21 | 1.4 µM | –
CC(C)CCN1C(=O)[C@@H](Cc2c[nH]c3ccccc23)N=C(c2ccccc2F)c2ccccc21 | ~ 100 uM | –
O=C1Nc2ccc(Cl)cc2C(c2ccccc2)=N[C@@H]1Cc1ccccc1 | 80 µM | –
CCCCCN1C(=O)[C@@H](Cc2c[nH]c3ccccc23)N=C(c2ccccc2F)c2ccccc21 | ~ 100 uM | –
CCOC(=O)CN1C(=O)[C@@H](Cc2c[nH]c3ccccc23)N=C(c2ccccc2F)c2ccccc21 | 8.3 µM | –
O=C1Nc2ccccc2C(c2ccccc2)=NC1Cc1c[nH]c2ccc(Br)cc12 (stereo not given) | 2.9 µM | –
O=C1[C@H](Cc2c[nH]c3ccccc23)N=C(c2ccccc2)c2cc(Cl)ccc2N1Cc1ccccc1 | > 100 µM | –
CCN1C(=O)[C@@H](Cc2c[nH]c3ccccc23)N=C(c2ccccc2F)c2ccccc21 | 0.3 µM | –
O=C1Nc2ccc(Cl)cc2C(c2ccccc2Cl)=N[C@@H]1Cc1c[nH]c2ccccc12 | 5 µM | IC50 [4]: > 180 µM; ED50 (Mus musculus [2]): 119 mg/kg; ED50 (Mus musculus [3]): > 600 mg/kg
O=C(O)c1ccccc1C1=N[C@H](Cc2c[nH]c3ccccc23)C(=O)Nc2ccccc21 | 18 µM | –
CN1C(=O)[C@@H](Cc2c[nH]c3ccccc23)N=C(c2ccccc2)c2cc(Cl)ccc21 | 1.4 µM | –
O=C1Nc2ccccc2C(c2ccccc2F)=NC1C[C@H]1CNc2ccccc21 (stereo not given in full) | 17 µM | –
O=C1Nc2ccccc2C(c2ccccc2F)=NC1c1ccsc1 (stereo not given) | > 100 µM | –
CN1C(=O)[C@@H](Cc2c[nH]c3ccccc23)N=C(c2ccccc2)c2ccccc21 | 0.3 µM | –
CN1C[C@@H](CC2N=C(c3ccccc3)c3ccccc3N(C)C2=O)c2ccccc21 (stereo not given in full) | 13 µM | –
CC(C)C[C@@H]1N[C@H]2N(C1=O)c1ccccc1[C@@]2(O)C[C@@H]1NC(=O)c2ccccc2-n2c1nc1ccccc1c2=O [ASPERLICIN] | – | IC50 [4]: 50 µM; ED50 (Mus musculus [3]): > 300 mg/kg; Ratio (Rattus norvegicus): 0.028
CN1C(=O)[C@@H](Cc2cn(C)c3ccccc23)N=C(c2ccccc2)c2ccccc21 | 0.1 µM | –
O=C1Nc2ccc(Cl)cc2C(c2ccccc2)=N[C@@H]1Cc1c[nH]c2ccccc12 | 3.4 µM | IC50 [4]: > 100 µM; ED50 (Mus musculus [2]): 88 mg/kg; ED50 (Mus musculus [3]): > 300 mg/kg
CN1CC(CC2N=C(c3ccccc3)c3ccccc3N(C)C2=O)c2ccccc21 (stereo not given) | 10 µM | –
O=C1[C@@H](Cc2c[nH]c3ccccc23)N=C(c2ccccc2F)c2ccccc2N1CC(F)(F)F | 3.6 µM | –
N#CCCN1C(=O)[C@@H](Cc2c[nH]c3ccccc23)N=C(c2ccccc2F)c2ccccc21 | 0.7 µM | –
CN(C)CCN1C(=O)[C@@H](Cc2c[nH]c3ccccc23)N=C(c2ccccc2F)c2ccccc21 | ~ 100 uM | –
CC(=O)N1C(Cc2cn(C)c3ccccc23)C(=O)N(C)c2ccccc2[C@@H]1c1ccccc1F (stereo not given in full) | ~ 100 uM | –
Fc1ccccc1C1=N[C@H](Cc2c[nH]c3ccccc23)CNc2ccccc21 | 4 µM | –
